# From ChEMBL document CHEMBL1687891, “Triterpenoid saponins from Symplocos lancifolia” (2011)
# The source made the active and inactive calls. No cut-off for these calls is given here.
# Legend:
# Pseudomonas aeruginosa [1] = test: Antibacterial activity against Pseudomonas aeruginosa as growth inhibition by liquid microdilution assay; assay type: functional
# In short: (§1)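 MIC was determined by liquid broth microdilution growth inhibition against standard strains.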
# Escherichia coli [2] = test: Antibacterial activity against Escherichia coli assessed as growth inhibition by liquid microdilution assay; assay type: functional; in short: as §1
# Enterococcus faecalis [3] = test: Antibacterial activity against Enterococcus faecalis assessed as growth inhibition by liquid microdilution assay; assay type: functional; in short: as §1
# Staphylococcus aureus [4] = test: Antibacterial activity against Staphylococcus aureus assessed as growth inhibition by liquid microdilution assay; assay type: functional; in short: as §1
# Enterococcus faecalis [5] = test: Antibacterial activity against Enterococcus faecalis ATCC 29212 assessed as inhibition zone after 18 hrs by disk diffusion method; assay type: functional, organism-based
# In short: (§2)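 Samples were prepared at 10 mg/mL in water, and 50 µL was applied to 8 mm paper disks. Disks were placed on Mueller-Hinton agar in 9 cm dishes, pre-inoculated with a suspension made from one colony in distilled water. Plates were incubated 18 h at 37 °C, then the inhibition zone was measured.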
# Pseudomonas aeruginosa [6] = test: Antibacterial activity against Pseudomonas aeruginosa ATCC 27853 assessed as inhibition zone after 18 hrs by disk diffusion method; assay type: functional, organism-based; in short: as §2
# Escherichia coli [7] = test: Antibacterial activity against Escherichia coli ATCC 25922 assessed as inhibition zone after 18 hrs by disk diffusion method; assay type: functional, organism-based; in short: as §2
# Staphylococcus aureus [8] = test: Antibacterial activity against Staphylococcus aureus ATCC 25923 assessed as inhibition zone after 18 hrs by disk diffusion method; assay type: functional, organism-based; in short: as §2
# Enterococcus faecalis [9] = test: Antibacterial activity against Enterococcus faecalis ATCC 29212 assessed as clear zone after 18 hrs by TLC bioautography; assay type: functional, organism-based
# In short: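 After the TLC run, the solvent was evaporated. Plates were overlaid with Mueller-Hinton agar seeded with bacteria in nutrient broth and incubated 18 h at 37 °C in a humidified chamber. They were then sprayed with p-iodonitrotetrazolium bromide (2 mg/mL) and incubated 2 h. Clear zones were scored as antibacterial activity.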
MIC (Pseudomonas aeruginosa [1]) [µg/mL],MIC (Escherichia coli [2]) [µg/mL],MIC (Enterococcus faecalis [3]) [µg/mL],MIC (Staphylococcus aureus [4]) [µg/mL],Structure (SMILES),inhibition (Enterococcus faecalis [5]),inhibition (Pseudomonas aeruginosa [6]),inhibition (Escherichia coli [7]),inhibition (Staphylococcus aureus [8]),inhibition (Enterococcus faecalis [9])
> 128,> 128,16,128,C[C@H]1[C@H](C)CC[C@]2(C(=O)O)CC[C@]3(C)C(=CC[C@@H]4[C@@]5(C)CC[C@H](O)C(C)(C)[C@@H]5CC[C@]43C)[C@H]12 [URSOLIC ACID],–,–,–,–,–
> 128,> 128,64,64,CC1(C)CC[C@]2(C(=O)O)CC[C@]3(C)C(=CC[C@@H]4[C@@]5(C)C[C@@H](O)[C@H](O)[C@@](C)(CO)[C@@H]5CC[C@]43C)[C@@H]2C1 [ARJUNOLIC ACID],–,–,–,–,–
> 128,> 128,128,> 128,C[C@H]1[C@H](C)CC[C@]2(C(=O)O)CC[C@]3(C)C(=CC[C@@H]4[C@@]5(C)C[C@@H](O)[C@H](O)[C@@](C)(CO)[C@@H]5CC[C@]43C)[C@H]12 [ASIATIC ACID],–,–,–,–,–
–,–,–,–,C[C@@H]1O[C@@H](O[C@H]2[C@H](OC(=O)[C@]34CCC(C)(C)C[C@H]3C3=CC[C@@H]5[C@@]6(C)C[C@@H](O)[C@H](O[C@@H]7O[C@H](CO)[C@@H](O)[C@H](O)[C@H]7O)C(C)(C)[C@@H]6CC[C@@]5(C)[C@]3(C)CC4)O[C@H](CO)[C@@H](O)[C@@H]2O)[C@H](O)[C@H](O)[C@H]1O,Active,Active,Active,Active,Active
–,–,–,–,C[C@@H]1O[C@@H](O[C@H]2C(OC(=O)[C@]34CCC(C)(C)C[C@H]3C3=CC[C@@H]5[C@@]6(C)C[C@@H](O)[C@H](O[C@@H]7O[C@H](CO)[C@@H](O)[C@H](O)[C@H]7O)[C@@](C)(CO)[C@@H]6CC[C@@]5(C)[C@]3(C)CC4)O[C@H](CO)[C@@H](O)[C@@H]2O)[C@H](O)[C@H](O)[C@H]1O (stereo partly drawn),Active,Active,Active,Active,Active
> 128,> 128,16,> 128,CC1(C)CC[C@]2(C(=O)O)CC[C@]3(C)C(=CC[C@@H]4[C@@]5(C)CC[C@H](O)C(C)(C)[C@@H]5CC[C@]43C)[C@@H]2C1 [OLEANOLIC_ACID],–,–,–,–,–
> 128,> 128,16,64,CC1(C)CC[C@]2(C(=O)O)CC[C@]3(C)C(=CC[C@@H]4[C@@]5(C)C[C@@H](O)[C@H](O)C(C)(C)[C@@H]5CC[C@]43C)[C@@H]2C1 [MASLINIC ACID],–,–,–,–,–
–,–,–,–,C[C@H]1[C@H](C)CC[C@]2(C(=O)OC3O[C@H](CO)[C@@H](O)[C@H](O)[C@H]3O[C@@H]3O[C@@H](C)[C@H](O)[C@@H](O)[C@H]3O)CC[C@]3(C)C(=CC[C@@H]4[C@@]5(C)C[C@@H](O)[C@H](O[C@@H]6O[C@H](CO)[C@@H](O)[C@H](O)[C@H]6O)[C@@](C)(CO)[C@@H]5CC[C@]43C)[C@H]12 (stereo partly drawn),Active,Active,Active,Active,Active

Structure (SMILES),MIC (Pseudomonas aeruginosa [1]) [µg/mL],MIC (Escherichia coli [2]) [µg/mL],MIC (Enterococcus faecalis [3]) [µg/mL],MIC (Staphylococcus aureus [4]) [µg/mL],inhibition (Enterococcus faecalis [5]),inhibition (Pseudomonas aeruginosa [6]),inhibition (Escherichia coli [7]),inhibition (Staphylococcus aureus [8]),inhibition (Enterococcus faecalis [9])
C[C@H]1[C@H](C)CC[C@]2(C(=O)O)CC[C@]3(C)C(=CC[C@@H]4[C@@]5(C)C[C@@H](O)[C@H](O)C(C)(C)[C@@H]5CC[C@]43C)[C@H]12 [COROSOLIC ACID],> 128,> 128,32,32,–,–,–,–,–
CN[C@H](CC(C)C)C(=O)N[C@H]1C(=O)N[C@@H](CC(N)=O)C(=O)N[C@H]2C(=O)N[C@H]3C(=O)N[C@H](C(=O)N[C@H](C(=O)O)c4cc(O)cc(O)c4-c4cc3ccc4O)[C@H](O)c3ccc(c(Cl)c3)Oc3cc2cc(c3O[C@@H]2O[C@H](CO)[C@@H](O)[C@H](O)[C@H]2O[C@H]2C[C@](C)(N)[C@H](O)[C@H](C)O2)Oc2ccc(cc2Cl)[C@H]1O [VANCOMYCIN],–,–,2.5,2.5,–,–,–,–,–
CC(C)(O/N=C(\C(=O)N[C@@H]1C(=O)N2C(C(=O)[O-])=C(C[n+]3ccccc3)CS[C@H]12)c1csc(N)n1)C(=O)O [CEFTAZIDIME],10,10,–,–,–,–,–,–,–
